A short description of data set [1]: Stability in human HeLa cell homogenate assessed as half life by LC-MS/MS analysis. In kind it is ADME, cell-based. Put shortly:
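HeLa cells suspended at 1 × 10^6 cells/mL, probe-sonicated on ice until homogeneous, stored frozen at –20 °C. Peptides incubated with homogenate (1 × 10^6 cells/mL equivalent); peptide loss over time quantified by LC-MS/MS to derive t1/2.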

The target in a further data set is GTPase KRas (Homo sapiens, UniProt P01116, G12D). The data set can be described thus: Inhibition of recombinant biotinylated KRAS G12D mutant (unknown origin) assessed as inhibition of SOS-catalyzed nucleotide exchange preincubated for 60 mins followed by addition of human SOS protein and unlabeled GTP and measured after 60 mins by TR-FRET analysis. Put shortly: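 Biotinylated KRAS G12D was treated in EDTA buffer (1 h, RT), then loaded at 90 nM with 900 nM Bodipy-GDP and 15 nM Tb-streptavidin in Mg2+ buffer, HEPES pH 7.5 (6 h, RT). It was used at 1.5 nM assay solution with a 10-point, 3-fold DMSO compound series for 60 min at RT. A solution of 120 nM human SOS plus GTP was added for 60 min. The read-out was TR-FRET at 520/495 nm, normalized to DMSO and saturating-inhibitor controls, with a 4-parameter fit.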
Chain of GTPase KRas (P01116 whole entry G12D): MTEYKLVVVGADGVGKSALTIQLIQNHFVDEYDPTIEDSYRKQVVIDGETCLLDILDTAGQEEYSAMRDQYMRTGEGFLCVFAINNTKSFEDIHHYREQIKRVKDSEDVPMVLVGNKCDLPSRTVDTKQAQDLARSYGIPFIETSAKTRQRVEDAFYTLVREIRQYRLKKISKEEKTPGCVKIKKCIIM

Where a SMILES comes first, the peptide text is derived from it. Bridges are numbered along the chain shown (N, C = ends). [ ]: non-standard residue; d: D form. Ala(4-thiazolyl) = N[C@@H](Cc1cscn1)C(=O)O; Bip = N[C@@H](Cc1ccc(-c2ccccc2)cc1)C(=O)O; Ala(cPent) = N[C@@H](CC1CCCC1)C(=O)O; hPhe = N[C@@H](CCc1ccccc1)C(=O)O; Cha = N[C@@H](CC1CCCCC1)C(=O)O; hLeu = CC(C)CC[C@H](N)C(=O)O; Nle = CCCC[C@H](N)C(=O)O; Nva = CCC[C@H](N)C(=O)O A value given as a limit tells only on which side of the number the result lay.

The half-life is the time in which the quantity being followed falls by half. A word on the IC50: it is the point on the concentration scale where inhibition reaches its midpoint. Regarding `CC[C@H](C)[C@@H]1NC(=O)[C@H](CCc2ccccc2)NC(=O)[C@H](CC(C)C)NC(=O)[C@@H]2CCCN2C(=O)[C@@H](NC(=O)[C@H](CCCNC(=N)N)NC(=O)[C@H](CCCNC(=N)N)NC(C)=O)CSSC[C@@H](C(=O)N[C@@H](CCCNC(=N)N)C(=O)N[C@@H](CCCNC(=N)N)C(N)=O)NC(=O)[C@H](C(C)C)NC(=O)[C@@H]2CCCN2C(=O)[C@H](CC(=O)O)NC(=O)[C@H](Cc2ccc(O)cc2)NC(=O)[C@H](CO)NC1=O` (Ac-RRCPL[hPhe]ISYDPVCRR-NH2; disulfide 3-13), the half-life in data set [1] came to 37 min. In addition, the IC50 on GTPase KRas was 1.39 µM.
Turning to `CC[C@H](C)[C@@H]1NC(=O)[C@H](Cc2ccc(O)cc2)NC(=O)[C@H](CC(C)C)NC(=O)[C@@H]2CCCN2C(=O)[C@@H](NC(=O)[C@H](CCCNC(=N)N)NC(=O)[C@H](CCCNC(=N)N)NC(C)=O)CSSC[C@@H](C(=O)N[C@@H](CCCNC(=N)N)C(=O)N[C@@H](CCCNC(=N)N)C(N)=O)NC(=O)[C@H](C(C)C)NC(=O)[C@@H]2CCCN2C(=O)[C@H](CC(=O)O)NC(=O)[C@H](Cc2cc(F)c(F)c(F)c2)NC(=O)[C@H](CO)NC1=O`, the half-life in data set [1] is 18 min. In addition, the IC50 at GTPase KRas worked out at 0.193 µM.
With `CC[C@H](C)[C@@H]1NC(=O)[C@H](Cc2ccc(O)cc2)NC(=O)[C@H](CC(C)C)NC(=O)[C@@H]2CCCN2C(=O)[C@@H](NC(=O)[C@H](CCCNC(=N)N)NC(=O)[C@H](CCCNC(=N)N)NC(C)=O)CSSC[C@@H](C(=O)N[C@@H](CCCNC(=N)N)C(=O)N[C@@H](CCCNC(=N)N)C(N)=O)NC(=O)[C@H](C(C)C)NC(=O)[C@@H]2CCCN2C(=O)[C@H](CC(=O)O)NC(=O)[C@H](Cc2ccc(O)cc2)NC(=O)[C@H](Cc2cscn2)NC1=O` (Ac-RRCPLYI[Ala(4-thiazolyl)]YDPVCRR-NH2; disulfide 3-13), the half-life in data set [1] amounted to 22 min. The IC50 on GTPase KRas was determined as 2.27 µM.
Consider `CC[C@H](C)[C@@H]1NC(=O)[C@H](Cc2ccc(O)cc2)NC(=O)[C@H](CC(C)C)NC(=O)[C@@H]2CCCN2C(=O)[C@@H](NC(=O)[C@H](CCCNC(=N)N)NC(=O)[C@H](CCCNC(=N)N)NC(C)=O)CSSC[C@@H](C(=O)N[C@@H](CCCNC(=N)N)C(=O)N[C@@H](CCCNC(=N)N)C(N)=O)NC(=O)[C@H](C(C)C)NC(=O)[C@@H]2CCCN2C(=O)[C@H](CC(=O)O)NC(=O)[C@H](C(c2ccccc2)c2ccccc2)NC(=O)[C@H](CO)NC1=O`, for which, in data set [1], the half-life was 30 min. Moreover, the IC50 on GTPase KRas came to 0.251 µM.
Turning to `CC(=O)N[C@@H](CCCNC(=N)N)C(=O)N[C@@H](CCCNC(=N)N)C(=O)N[C@H]1CSSC[C@@H](C(=O)N[C@@H](CCCNC(=N)N)C(=O)N[C@@H](CCCNC(=N)N)C(N)=O)NC(=O)[C@H](C(C)C)NC(=O)[C@@H]2CCCN2C(=O)[C@H](CC(=O)O)NC(=O)[C@H](Cc2ccc(O)cc2)NC(=O)[C@H](CO)NC(=O)[C@H](CC2CCCC2)NC(=O)[C@H](CCc2ccccc2)NC(=O)[C@H](CC(C)C)NC(=O)[C@@H]2CCCN2C1=O` (Ac-RRCPL[hPhe][Ala(cPent)]SYDPVCRR-NH2; disulfide 3-13), the half-life in data set [1] was determined as 16 min. In addition, on GTPase KRas, the IC50 is over 11.1 µM.
Regarding `CCCC[C@@H]1NC(=O)[C@H]([C@@H](C)CC)NC(=O)[C@H](Cc2ccc(O)cc2)NC(=O)[C@H](CC(C)C)NC(=O)[C@@H]2CCCN2C(=O)[C@@H](NC(=O)[C@H](CCCNC(=N)N)NC(=O)[C@H](CCCNC(=N)N)NC(C)=O)CSSC[C@@H](C(=O)N[C@@H](CCCNC(=N)N)C(=O)N[C@@H](CCCNC(=N)N)C(N)=O)NC(=O)[C@H](C(C)C)NC(=O)[C@@H]2CCCN2C(=O)[C@H](CC(=O)O)NC(=O)[C@H](CC2CCCCC2)NC1=O` (Ac-RRCPLYI[Nle][Cha]DPVCRR-NH2; disulfide 3-13), in data set [1], the half-life worked out at 26 min. The IC50 at GTPase KRas is over 11.1 µM.
For the compound `CC(=O)N[C@@H](CCCNC(=N)N)C(=O)N[C@@H](CCCNC(=N)N)C(=O)N[C@H]1CSSC[C@@H](C(=O)N[C@@H](CCCNC(=N)N)C(=O)N[C@@H](CCCNC(=N)N)C(N)=O)NC(=O)[C@H](C(C)C)NC(=O)[C@@H]2CCCN2C(=O)[C@H](CC(=O)O)NC(=O)[C@H](Cc2ccc(O)cc2)NC(=O)[C@H](CO)NC(=O)[C@H](CCC(C)C)NC(=O)[C@H](Cc2ccc(-c3ccccc3)cc2)NC(=O)[C@H](CC(C)C)NC(=O)[C@@H]2CCCN2C1=O` (Ac-RRCPL[Bip][hLeu]SYDPVCRR-NH2; disulfide 3-13), the half-life in data set [1] stood at 17 min. In addition, the IC50 on GTPase KRas is over 11.1 µM.
Regarding `CC(=O)N[C@@H](CCCNC(=N)N)C(=O)N[C@@H](CCCNC(=N)N)C(=O)N[C@H]1CSSC[C@@H](C(=O)N[C@@H](CCCNC(=N)N)C(=O)N[C@@H](CCCNC(=N)N)C(N)=O)NC(=O)[C@H](C(C)C)NC(=O)[C@@H]2CCCN2C(=O)[C@H](CC(=O)O)NC(=O)[C@H](Cc2ccc(O)cc2)NC(=O)[C@H](CO)NC(=O)[C@H](CCC(C)C)NC(=O)[C@H](CC2CCCCC2)NC(=O)[C@H](CC(C)C)NC(=O)[C@@H]2CCCN2C1=O` (Ac-RRCPL[Cha][hLeu]SYDPVCRR-NH2; disulfide 3-13), the half-life in data set [1] worked out at 25 min. The concentration for half-maximal inhibition (IC50) at GTPase KRas was over 11.1 µM.
For `CCC[C@@H]1NC(=O)[C@H](CCc2ccccc2)NC(=O)[C@H](CC(C)C)NC(=O)[C@@H]2CCCN2C(=O)[C@@H](NC(=O)[C@H](CCCNC(=N)N)NC(=O)[C@H](CCCNC(=N)N)NC(C)=O)CSSC[C@@H](C(=O)N[C@@H](CCCNC(=N)N)C(=O)N[C@@H](CCCNC(=N)N)C(N)=O)NC(=O)[C@H](C(C)C)NC(=O)[C@@H]2CCCN2C(=O)[C@H](CC(=O)O)NC(=O)[C@H](Cc2ccc(O)cc2)NC(=O)[C@H](CO)NC1=O` (Ac-RRCPL[hPhe][Nva]SYDPVCRR-NH2; disulfide 3-13), in data set [1], the half-life is 15 min. In addition, the IC50 at GTPase KRas is over 11.1 µM.
For `CC[C@H](C)[C@@H]1NC(=O)[C@H](Cc2ccc(O)cc2)NC(=O)[C@H](CC(C)C)NC(=O)[C@@H]2CCCN2C(=O)[C@@H](NC(=O)[C@H](CCCNC(=N)N)NC(=O)[C@H](CCCNC(=N)N)NC(C)=O)CSSC[C@@H](C(=O)N[C@@H](CCCNC(=N)N)C(=O)N[C@@H](CCCNC(=N)N)C(N)=O)NC(=O)[C@H](C(C)C)NC(=O)[C@@H]2CCCN2C(=O)[C@H](CC(=O)O)NC(=O)[C@H](CC2CCCCC2)NC(=O)[C@H](CO)NC1=O`, the half-life in data set [1] was determined as 15 min. The IC50 on GTPase KRas worked out at 1.47 µM.
With `CC(=O)N[C@@H](CCCNC(=N)N)C(=O)N[C@@H](CCCNC(=N)N)C(=O)N[C@H]1CSSC[C@@H](C(=O)N[C@@H](CCCNC(=N)N)C(=O)N[C@@H](CCCNC(=N)N)C(N)=O)NC(=O)[C@H](C(C)C)NC(=O)[C@@H]2CCCN2C(=O)[C@H](CC(=O)O)NC(=O)[C@H](Cc2ccc(O)cc2)NC(=O)[C@H](CO)NC(=O)[C@H](CCC(C)C)NC(=O)[C@H](CCc2ccccc2)NC(=O)[C@H](CC(C)C)NC(=O)[C@@H]2CCCN2C1=O` (Ac-RRCPL[hPhe][hLeu]SYDPVCRR-NH2; disulfide 3-13), the half-life in data set [1] worked out at 14 min. In addition, the IC50 on GTPase KRas is over 11.1 µM.
The matching figures for `CC(=O)N[C@@H](CCCNC(=N)N)C(=O)N[C@@H](CCCNC(=N)N)C(=O)N[C@H]1CSSC[C@@H](C(=O)N[C@@H](CCCNC(=N)N)C(=O)N[C@@H](CCCNC(=N)N)C(N)=O)NC(=O)[C@H](C(C)C)NC(=O)[C@@H]2CCCN2C(=O)[C@H](CC(=O)O)NC(=O)[C@H](Cc2ccc(O)cc2)NC(=O)[C@H](CO)NC(=O)[C@H](CCC(C)C)NC(=O)[C@H](Cc2ccc(O)cc2)NC(=O)[C@H](CC(C)C)NC(=O)[C@@H]2CCCN2C1=O` (Ac-RRCPLY[hLeu]SYDPVCRR-NH2; disulfide 3-13): 28 min and over 11.1 µM.
Regarding `CC[C@H](C)[C@@H]1NC(=O)[C@H](Cc2ccc(O)cc2)NC(=O)[C@H](CC(C)C)NC(=O)[C@@H]2CCCN2C(=O)[C@@H](NC(=O)[C@H](CCCNC(=N)N)NC(=O)[C@H](CCCNC(=N)N)NC(C)=O)CSSC[C@@H](C(=O)N[C@@H](CCCNC(=N)N)C(=O)N[C@@H](CCCNC(=N)N)C(N)=O)NC(=O)[C@H](C(C)C)NC(=O)[C@@H]2CCCN2C(=O)[C@H](CC(=O)O)NC(=O)[C@H](Cc2ccc(O)cc2)NC(=O)[C@H](CO)NC1=O` (Ac-RRCPLYISYDPVCRR-NH2; disulfide 3-13), the half-life in data set [1] turned out to be 23 min. In addition, the IC50 on GTPase KRas was determined as 0.054 µM.
The matching figures for `CCC[C@@H]1NC(=O)[C@H](Cc2ccc(O)cc2)NC(=O)[C@H](CC(C)C)NC(=O)[C@@H]2CCCN2C(=O)[C@@H](NC(=O)[C@H](CCCNC(=N)N)NC(=O)[C@H](CCCNC(=N)N)NC(C)=O)CSSC[C@@H](C(=O)N[C@@H](CCCNC(=N)N)C(=O)N[C@@H](CCCNC(=N)N)C(N)=O)NC(=O)[C@H](C(C)C)NC(=O)[C@@H]2CCCN2C(=O)[C@H](CC(=O)O)NC(=O)[C@H](Cc2ccc(O)cc2)NC(=O)[C@H](CO)NC1=O` (Ac-RRCPLY[Nva]SYDPVCRR-NH2; disulfide 3-13): 19 min and over 11.1 µM.
For `CC[C@H](C)[C@@H]1NC(=O)[C@H](CC2CCCCC2)NC(=O)[C@H](CC(C)C)NC(=O)[C@@H]2CCCN2C(=O)[C@@H](NC(=O)[C@H](CCCNC(=N)N)NC(=O)[C@H](CCCNC(=N)N)NC(C)=O)CSSC[C@@H](C(=O)N[C@@H](CCCNC(=N)N)C(=O)N[C@@H](CCCNC(=N)N)C(N)=O)NC(=O)[C@H](C(C)C)NC(=O)[C@@H]2CCCN2C(=O)[C@H](CC(=O)O)NC(=O)[C@H](Cc2ccc(O)cc2)NC(=O)[C@H](CO)NC1=O` (Ac-RRCPL[Cha]ISYDPVCRR-NH2; disulfide 3-13), in data set [1], the half-life worked out at 21 min. The IC50 on GTPase KRas worked out at 0.161 µM.
